ChEMBL document CHEMBL1255202, “Polyamine conjugation of curcumin analogues toward the discovery of mitochondria-directed neuroprotective agents” (J Med Chem, 2010)
Activity calls are given as the source filed them. The rule behind the calls is not given here.

Tests used:
[1] = Cellular uptake in human T67 cells at 10 uM after 30 mins by fluorescence microscopic analysis; format: ADME, cell-based; settings: t67, 0.5 h
Method in brief: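 T67 glioma cells were pretreated with 10 μM fluorescent probe plus 1 mg/mL oligomycin. Images were taken by inverted fluorescence microscopy after 30 min of incubation, with or without 20 μM CCCP uncoupler to test dependence on mitochondrial potential.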

[2] = Cellular uptake in human T67 cells at 10 uM after 30 mins by fluorescence microscopic analysis in presence of mitochondrial uncoupler carbonyl cyanide m-chlorophenyl-hydrazone; format: ADME, cell-based; settings: t67, 0.5 h
Method in brief: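 T67 glioma cells were pretreated with 10 μM of the fluorescent test compound plus 1 mg/mL oligomycin, an ATP-synthase inhibitor, with 20 μM CCCP uncoupler added. Images were taken by inverted fluorescence microscopy after 30 min of incubation.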

HaCaT [3] = assay: Antiproliferative activity against human HaCaT cells after 72 hrs by MTT assay; format: cell-based
Method in brief: (§1)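 Cells were incubated 72 h with compound at 0.1-30 μM, and proliferation was measured by MTT. IC50 is the concentration giving 50% inhibition of proliferation, reported as the mean of two independent experiments.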

Caco-2 [4] = assay: Antiproliferative activity against human Caco-2 cells after 72 hrs by MTT assay; format: functional, cell-based; settings: Caco-2, 72 h; method in brief: as §1
Bos taurus = organism: Bos taurus; assay: Antioxidant activity in bovine heart mitochondria assessed as reduction of antimycin A-induced ROS production at 10 uM by fluorescence plate reader analysis; format: functional
Method in brief: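 Submitochondrial particles were given NADH as substrate, and ROS production was induced with 2 μM antimycin A. Compounds were tested at 10 μM, with 1.8 μM mucidin as negative control. ROS were detected with the fluorogenic probe DCFDA.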

SH-SY5Y [5] = assay: Antiproliferative activity against human SH-SY5Y cells after 72 hrs by MTT assay; format: functional, cell-based; method in brief: as §1
C6 [6] = assay: Antiproliferative activity against rat C6 cells after 72 hrs by MTT assay; format: functional, cell-based; settings: C6, 72 h; method in brief: as §1
[7] = Antiproliferative activity against mouse HT22 cells after 72 hrs by MTT assay; format: cell-based; settings: HT-22, 72 h; method in brief: as §1
[8] = molecular target: T1, Heme oxygenase 1 (Bos taurus) (UniProt Q5E9F2); assay: Activation of heme oxygenase-1 in BAEC at 10 uM after 6 hrs
T1 sequence (whole entry): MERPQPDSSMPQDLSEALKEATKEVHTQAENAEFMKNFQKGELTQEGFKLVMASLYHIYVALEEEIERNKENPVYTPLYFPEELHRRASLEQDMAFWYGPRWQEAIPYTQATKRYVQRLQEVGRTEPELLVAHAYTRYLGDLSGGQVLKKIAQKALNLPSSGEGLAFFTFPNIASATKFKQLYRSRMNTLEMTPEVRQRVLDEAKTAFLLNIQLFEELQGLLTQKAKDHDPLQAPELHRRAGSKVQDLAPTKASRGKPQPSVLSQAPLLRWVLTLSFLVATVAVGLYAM
Method in brief: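 HO-1 activity measured in bovine aortic endothelial cells exposed to 10 μM compound for 6 h. Control cells received medium alone. Activity is reported as (pmol bilirubin/mg protein)/h, averaged over three independent experiments.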

T67 = assay: Antiproliferative activity against human T67 cells at 10 uM after 72 hrs by MTT assay; format: functional, cell-based
Caco-2 [9] = assay: Antiproliferative activity against human Caco-2 cells at 10 uM after 72 hrs by MTT assay; format: functional
Method in brief: (§2)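 Proliferation was measured by MTT after 72 h exposure to compound (range 0.1-30 μM, with the 10 μM point reported). Results are expressed as percent of control cells, as the mean of two independent experiments.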

[10] = Antiproliferative activity against mouse HT22 cells at 10 uM after 72 hrs by MTT assay; format: cell-based; settings: ht-22, 72 h; method in brief: as §2
[11] = Antioxidant activity in human fibroblasts assessed as reduction of tert-butyl hydroperoxide-induced ROS production at 10 uM treated 24 hrs before tert-butyl hydroperoxide challenge measured after 30 mins by fluorescence plate reader analysis; format: functional, Fibroblast; parameters: scale not given: the % may be the effect or the level left
C6 [12] = assay: Antiproliferative activity against rat C6 cells at 10 uM after 72 hrs by MTT assay; format: functional; method in brief: as §2
HaCaT [13] = assay: Antiproliferative activity against human HaCaT cells at 10 uM after 72 hrs by MTT assay; format: cell-based; method in brief: as §2
SH-SY5Y [14] = assay: Antiproliferative activity against human SH-SY5Y cells at 10 uM after 72 hrs by MTT assay; format: functional; method in brief: as §2

SMILES | Drug uptake [1] | Drug uptake [2] | IC50 (HaCaT [3]) [µM] | IC50 (Caco-2 [4]) [µM] | Activity (Bos taurus) | IC50 (SH-SY5Y [5]) [µM] | IC50 (C6 [6]) [µM] | IC50 [7] [µM] | Activity [8] | Activity (T67) | Activity (Caco-2 [9]) [%] | Activity [10] [%] | Activity [11] [%] | Activity (C6 [12]) [%] | Activity (HaCaT [13]) [%] | Activity (SH-SY5Y [14]) [%]
COc1cc(/C=C2\CN(C(=O)CCC(=O)N(CCCNCCCCNCCCN)Cc3ccc(-c4nc5ccccc5s4)cc3)C/C(=C\c3ccc(O)c(OC)c3)C2=O)ccc1O | Active | Not Active |  |  |  |  |  |  |  |  |  |  |  |  |  | 
COc1cc(/C=C2\CNC/C(=C\c3ccc(O)c(OC)c3)C2=O)ccc1O |  |  | 3 | 0.2 | inactive | 2.1 | 3.9 | 3.1 | Active | Active |  |  |  |  |  | 
COc1cc(/C=C2\CN(C(=O)CCC(=O)NCCCNCCCCNCCCN)C/C(=C\c3ccc(O)c(OC)c3)C2=O)ccc1O |  |  | 15.6 | 11.9 | Active | 14.2 | 13.9 | 19.8 |  |  | 40 | 10 | 45 | 40 | 10 | 40
COc1cc(/C=C2\CN(C(=O)CCC(=O)NCCCNCCCN)C/C(=C\c3ccc(O)c(OC)c3)C2=O)ccc1O |  |  | 17.7 | 16.5 | Active | 17.8 | 19.9 | 24.5 |  |  |  |  | 40 |  |  | 
CCOc1cc(/C=C2\CN(C(=O)CCC(=O)NCCCNCCCCNCCCN)C/C(=C\c3ccc(O)c(OCC)c3)C2=O)ccc1O |  |  | 15.7 | 14.4 | Active | 20.8 | 14.2 | 18.4 |  |  |  |  | 38 |  |  | 
CCCCCC[C@H]1C(=O)O[C@H](C)[C@H](NC(=O)c2cccc(NC=O)c2O)C(=O)O[C@@H](C)[C@@H]1OC(=O)CC(C)C |  |  |  |  | inactive |  |  |  |  |  |  |  |  |  |  | 
CCOc1cc(/C=C2\CN(C(=O)CCC(=O)NCCCNCCCN)C/C(=C\c3ccc(O)c(OCC)c3)C2=O)ccc1O |  |  | 15.5 | 16.2 | Active | 14.6 | 14.5 | 18.9 |  |  |  |  | 45 |  |  | 
COc1cc(/C=C/C(=O)CC(=O)/C=C/c2ccc(O)c(OC)c2)ccc1O [CURCUMIN] |  |  | 21.9 | 15 |  | 12.8 | 16.1 | 20.4 |  |  |  |  |  |  |  | 
